Consider twelve molecules from ChEMBL document CHEMBL1132110, “Design and fast synthesis of C-terminal duplicated potent C(2)-symmetric P1/P1'-modified HIV-1 protease inhibitors” (J Med Chem, 1999).

Experiment [1] has as its system MT4. The experiment in a line: The anti-HIV activity in the presence of human serum(hs) performed in MT-4 cells iwith AB+ serum. The note with it: read-out: ED50 (the source's name). The class given is functional. The essentials:
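MT4 cells infected with HIV-1 IIIB; compounds diluted in human AB+ serum and added after 1 h virus adsorption, final medium 50% human serum plus 10% fetal calf serum. Viral replication measured after 6 days as HIV p24 antigen; ED50 derived.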

For experiment [2], the system named is MT4. The experiment in a line: The anti-HIV activity was evaluated in MT-4 cells using colorimetric XTT assay. MT-4 cells were infected with HIV-1,IIb (in vitro). The class given is functional. Conditions: Homo sapiens, read-out: ED50 (the source's name). The essentials:
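MT4 cells (2 × 10⁴ per well) infected with HIV-1 IIIB at 10–50 TCID50/well. Compounds came from 10 mg/mL DMSO stocks, diluted in medium and added to the cells. Viability was read by XTT after 6 days to monitor the cytopathic effect, and the 50% effective dose (ED50) was determined.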

Experiment [3] has as its system MT4. The experiment in a line: The anti-HIV activity in the presence of MT-4 cells infected mutants HIV-1:M46I,V82F,[…]. The class given is functional. The note with it: Homo sapiens, read-out: ED50 (the source's name). A digest of the protocol:
(§1)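 MT4 cells (2 × 10⁴/well) infected with ritonavir-selected mutant HIV-1 (10–50 TCID₅₀/well). Mutants came from passaging cell-free virus under stepwise-increased ritonavir, then one passage without drug; protease gene sequenced. Compounds from 10 mg/mL DMSO stocks diluted in medium. Viability read by XTT after 6 days; ED50 taken as 50% dose.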

Experiment [4] addresses Human immunodeficiency virus type 1 protease (Human immunodeficiency virus 1, UniProt Q72874). The experiment in a line: Inhibitory activity against HIV-1 protease expressed in Escherichia coli.
In experiment [5] the test system is MT4. The experiment in a line: The anti-HIV activity in the presence of human serum(hs) performed in MT-4 cells with AB+ serum. The note with it: read-out: ED50 (the source's name). The class given is functional. The essentials:
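MT4 cells infected with HIV-1 IIIB. Compounds diluted in human AB+ serum were added after 1 h of virus adsorption. Final medium held 50% human serum plus 10% fetal calf serum. Viral replication was read after 6 days as HIV p24 antigen, and the ED50 was derived.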

In experiment [6] the test system is MT4. The experiment in a line: The anti-HIV activity in the presence of MT-4 cells infected mutants HIV-1:V32I,M46I,V82A. The class given is functional. The note with it: Homo sapiens, read-out: ED50 (the source's name). The essentials:
as §1

Consider `CNC(=O)[C@@H](NC(=O)[C@H](OCc1ccccc1)[C@H](O)[C@@H](O)[C@@H](OCc1ccccc1)C(=O)N[C@H](C(=O)NC)C(C)C)C(C)C`, for which the EC50 with MT4 [1] came out at 20000 nM; in the experiment on MT4 [2] it was 1500 nM; in the experiment with MT4 [3], 20000 nM.
As a reminder, the Ki is a measure of affinity in units of concentration, obtained from inhibition or displacement. Low readings indicate tighter binding, high ones weaker binding. Consider `CNC(=O)[C@@H](NC(=O)[C@H](OCc1ccc(-c2cccnc2)cc1)[C@H](O)[C@@H](O)[C@@H](OCc1ccc(-c2cccnc2)cc1)C(=O)N[C@H](C(=O)NC)C(C)C)C(C)C`, for which the inhibitory constant (Ki) in experiment [4] was determined as 0.3 nM. For the same molecule, the EC50 is 2500 nM with MT4 [2], 20000 nM in the experiment with MT4 [5], over 3000 nM with MT4 [3] and over 3000 nM in the experiment on MT4 [6].
For `CNC(=O)[C@@H](NC(=O)[C@H](OCc1ccc(Br)cc1)[C@H](O)[C@@H](O)[C@@H](OCc1ccc(Br)cc1)C(=O)N[C@H](C(=O)NC)C(C)C)C(C)C`, the inhibition constant (Ki) in experiment [4] was found to be 0.3 nM. The EC50 in the experiment with MT4 [2] was determined as 800 nM; in the experiment with MT4 [5], 2100 nM; in the experiment on MT4 [3] it was 1000 nM; in the experiment on MT4 [6], 1200 nM.
`CNC(=O)[C@@H](NC(=O)[C@H](OCc1ccc(-c2ccccc2)cc1)[C@H](O)[C@@H](O)[C@@H](OCc1ccc(-c2ccccc2)cc1)C(=O)N[C@H](C(=O)NC)C(C)C)C(C)C` showed a Ki in experiment [4] of 0.7 nM. Besides, the EC50 with MT4 [2] came to 40 nM; in the experiment on MT4 [5], 800 nM; in the experiment on MT4 [3], 700 nM; with MT4 [6], 400 nM.
In experiment [4], `CNC(=O)[C@@H](NC(=O)[C@H](OCc1ccc(/C=C/C(=O)OC)cc1)[C@H](O)[C@@H](O)[C@@H](OCc1ccc(/C=C/C(=O)OC)cc1)C(=O)N[C@H](C(=O)NC)C(C)C)C(C)C` registered an inhibition constant Ki of 0.09 nM. In addition, the EC50 in the experiment on MT4 [2] turned out to be 800 nM; in the experiment on MT4 [5] it was 5700 nM.
Turning to `CNC(=O)[C@@H](NC(=O)[C@H](OCc1ccc(-c2ccsc2)cc1)[C@H](O)[C@@H](O)[C@@H](OCc1ccc(-c2ccsc2)cc1)C(=O)N[C@H](C(=O)NC)C(C)C)C(C)C`, the EC50 in the experiment with MT4 [2] is 40 nM; in the experiment on MT4 [5], 800 nM; in the experiment with MT4 [3], 200 nM; in the experiment on MT4 [6] it was 300 nM.
The molecule `CNC(=O)[C@@H](NC(=O)[C@H](OCc1ccc(-c2ccccn2)cc1)[C@H](O)[C@@H](O)[C@@H](OCc1ccc(-c2ccccn2)cc1)C(=O)N[C@H](C(=O)NC)C(C)C)C(C)C` registered a Ki in experiment [4] of 0.6 nM. The EC50 with MT4 [2] was found to be 800 nM; with MT4 [5], 3600 nM.
In turn, `CNC(=O)[C@@H](NC(=O)[C@H](OCc1ccc(-c2cccc([N+](=O)[O-])c2)cc1)[C@H](O)[C@@H](O)[C@@H](OCc1ccc(-c2cccc([N+](=O)[O-])c2)cc1)C(=O)N[C@H](C(=O)NC)C(C)C)C(C)C` yielded a Ki in experiment [4] of 1.4 nM. The EC50 stood at 50 nM in the experiment on MT4 [2], 1100 nM in the experiment with MT4 [5], 40 nM with MT4 [3] and 1100 nM with MT4 [6].
For the molecule `CNC(=O)[C@@H](NC(=O)[C@H](OCc1ccc(-c2cccs2)cc1)[C@H](O)[C@@H](O)[C@@H](OCc1ccc(-c2cccs2)cc1)C(=O)N[C@H](C(=O)NC)C(C)C)C(C)C`, the affinity in experiment [4], expressed as Ki, was 1.2 nM. For the same molecule, the EC50 in the experiment with MT4 [2] was 40 nM; in the experiment with MT4 [5] it was 1000 nM; in the experiment on MT4 [3], 200 nM; in the experiment on MT4 [6], 300 nM.
Regarding `CNC(=O)[C@@H](NC(=O)[C@H](OCc1ccc(C2=C(O)C(=O)CCC2)cc1)[C@H](O)[C@@H](O)[C@@H](OCc1ccc(C2=C(O)C(=O)CCC2)cc1)C(=O)N[C@H](C(=O)NC)C(C)C)C(C)C`, affinity in experiment [4] was put at a Ki of 0.3 nM. The figures for the EC50 in the experiment on MT4 [2] and in the experiment with MT4 [5] were 3700 nM and 20000 nM, respectively.
In experiment [4], `CNC(=O)[C@@H](NC(=O)[C@H](OCc1ccc(-c2nccs2)cc1)[C@H](O)[C@@H](O)[C@@H](OCc1ccc(-c2nccs2)cc1)C(=O)N[C@H](C(=O)NC)C(C)C)C(C)C` registered a Ki of 0.6 nM. Further, the EC50 with MT4 [2] was 300 nM; in the experiment with MT4 [5], 400 nM; in the experiment with MT4 [3], over 3000 nM; in the experiment on MT4 [6], over 3000 nM.
Turning to `CNC(=O)[C@@H](NC(=O)[C@H](OCc1ccc(CCc2ccccc2)cc1)[C@H](O)[C@@H](O)[C@@H](OCc1ccc(CCc2ccccc2)cc1)C(=O)N[C@H](C(=O)NC)C(C)C)C(C)C`, affinity in experiment [4] was put at a Ki of 3.8 nM. For the same molecule, the EC50 in the experiment on MT4 [2] was determined as 2100 nM.
